Test results taken from ChEMBL document CHEMBL4732138, “Evaluation of the Structure-Activity Relationship of Microtubule-Targeting 1,2,4-Triazolo[1,5-a]pyrimidines Identifies New Candidates for Neurodegenerative Tauopathies” (J Med Chem, 2021).
The source made the active and inactive calls. No cut-off for these calls is given here.

What was measured:
[1] = molecular target: T1, Tubulin (Homo sapiens) (UniProt P68371+Q9H4B7+P0DPH7+P68366+Q13509+Q71U36+P04350+Q3ZCM7+P07437+P68363+Q9BQE3+Q6PEY2+Q13885+Q9BVA1+Q9BUF5); assay: Stabilization of microtubules in human QBI293 cells assessed as fold change in acetylated tubulin levels at 1 uM after 4 hrs by ELISA relative to DMSO; type: cell-based
Summary of the method: (§1)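 QBI293 cells were grown in DMEM with 10% FBS, 2 mM L-glutamine and penicillin/streptomycin, then plated at 6 × 10^5 cells/well and left overnight. Medium was replaced with fresh medium holding vehicle (DMSO) or compound, and cells were incubated 4 h. Whole-cell extract supernatants were protein-normalized by BCA assay. AcTub and α-tubulin were quantified by ELISA against standard curves. Values are fold-change over DMSO, analysed by one-way ANOVA.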

[2] = molecular target: T1, Tubulin (Homo sapiens); assay: Stabilization of microtubules in human QBI293 cells assessed as fold change in acetylated tubulin levels at 10 uM after 4 hrs by ELISA relative to DMSO; type: cell-based; summary of the method: as §1
[3] = molecular target: T1, Tubulin (Homo sapiens); assay: Stabilization of microtubules in human QBI293 cells assessed as fold change in alpha tubulin levels at 1 uM after 4 hrs by ELISA relative to DMSO; type: cell-based; summary of the method: as §1
[4] = molecular target: T1, Tubulin (Homo sapiens); assay: Stabilization of microtubules in human QBI293 cells assessed as fold change in alpha tubulin levels at 10 uM after 4 hrs by ELISA relative to DMSO; type: cell-based; summary of the method: as §1
[5] = molecular target: T1, Tubulin (Homo sapiens); assay: Stabilization of microtubules in human QBI293 cells assessed as fold change in acetylated tubulin levels at 1 uM after 4 hrs by ELISA relative to cevipabulin; type: cell-based
[6] = molecular target: T1, Tubulin (Homo sapiens); assay: Stabilization of microtubules in human QBI293 cells assessed as fold change in acetylated tubulin levels at 10 uM after 4 hrs by ELISA relative to cevipabulin; type: cell-based
[7] = n-octanol-water distribution coefficient, log D of the compound at pH 7.4 by shake flask method; type: physicochemical; settings: n-octanol/water, read-out: logD
Summary of the method: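 Distribution coefficient between n-octanol and water at pH 7.4, measured by shake-flask method.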

[8] = molecular target: T1, Tubulin (Homo sapiens); assay: Stabilization of microtubules in human QBI293 cells assessed as decrease in alpha-tubulin levels at 10 uM after 4 hrs by ELISA relative to control; type: cell-based; design: scale not given: the % may be the effect or the level left
Summary of the method: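 QBI293 cells grown in DMEM with 10% FBS, 2 mM L-glutamine and penicillin/streptomycin, plated at 6 × 10^5 cells/well and left overnight. […] Whole-cell extract supernatants protein-normalised by BCA. Total α-tubulin measured by ELISA against standard curves, reported as fold-change over DMSO-treated cells; one-way ANOVA.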

[9] = molecular target: T1, Tubulin (Homo sapiens); assay: Stabilization of microtubules in human QBI293 cells assessed as increase in acetylated tubulin levels after 4 hrs by ELISA; type: cell-based
Summary of the method: (§2)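 QBI293 cells are grown in DMEM with 10% FBS, 2 mM L-glutamine and penicillin/streptomycin, plated at 6 × 10^5 cells/well and incubated overnight. […] Acetyl- and total α-tubulin in whole-cell extract supernatants are measured by ELISA against standard curves, with protein by BCA. Values are fold-change over DMSO; AcTub is also given relative to 100 nM cevipabulin positive control. Significance is by one-way ANOVA.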

[10] = Ratio of drug concentration in brain to plasma in CD-1 mouse at 2.5 mg/kg, ip administered as single cassette dosing and measured after 1 hr; type: ADME, organism-based; settings: read-out: BPR
Summary of the method: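 Groups of three female CD-1 mice, 2–3 months old, cassette-dosed i.p. with 2–3 compounds at the same time, each at 2.5 mg/kg in DMSO. Euthanised 1 h after dosing. Brain hemispheres homogenised in 10 mM ammonium acetate pH 5.7 (50% w/v). Plasma from blood collected in EDTA and centrifuged 4,500 × g, 10 min, 4 °C. Compound levels measured in both; brain/plasma ratio reported.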

[11] = molecular target: T1, Tubulin (Homo sapiens); assay: Stabilization of microtubules in human QBI293 cells assessed as decrease in alpha-tubulin levels at 1 to 10 uM after 4 hrs by ELISA relative to control; type: cell-based; design: scale not given: the % may be the effect or the level left; settings: dose 1-10 µM; summary of the method: as §2
[12] = Ratio of drug concentration in brain to plasma in CD-1 mouse at 5 mg/kg, ip administered as single cassette dosing and measured after 1 hr; type: ADME, organism-based; settings: read-out: BPR
Summary of the method: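 Groups of three female CD-1 mice (2–3 months old) received one i.p. dose of 5 mg/kg in DMSO and were euthanized 1 h later. Brain hemispheres were sonicated in 10 mM ammonium acetate, pH 5.7 (50% w/v). Plasma came from blood collected in 0.5 M EDTA, spun 10 min at 4,500 × g, 4 °C. B/P is the ratio of brain to plasma compound concentration.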

[13] = Half life in CD-1 mouse plasma at 5 mg/kg, ip administered as single cassette dosing and measured upto 16 hrs; type: ADME, organism-based
Summary of the method: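 CD-1 mice, female, 2–3 months old, three per group, given a single i.p. dose of 5 mg/kg dissolved in DMSO. Brain and plasma sampled over 16 h. Plasma is from blood collected in 0.5 M EDTA and spun 10 min at 4,500 × g, 4 °C. Brain hemispheres are sonicated in 10 mM ammonium acetate pH 5.7 (50% w/v). Compound levels are measured in plasma and brain homogenates.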

[14] = tested on: Primary cortical neuron; assay: Stabilization of microtubules in Spargue-Dawley rat primary cortical neurons assessed as prevention of microtubule collapse by causing increase in acetyl tubulin levels at 1 uM incubated for 8 hrs in presence of phosphatase inhibitor OA by fluorescence microscopy analysis; type: tissue-based
Summary of the method: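 Rat cortical neurons are grown 10 days on coverslips. They are treated 8 h with or without 15 nM okadaic acid, with or without test compound at 1 µM. Axonal acetyl-tubulin is then assessed by immunostaining.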

[15] = tested on: Primary cortical neuron; assay: Stabilization of microtubules in CD-1 mouse primary cortical neurons assessed as prevention of microtubule collapse by causing increase in acetyl tubulin levels at 10 uM incubated for 8 hrs in presence of phosphatase inhibitor OA by ELISA; type: tissue-based
Summary of the method: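 Mouse cortical neurons are plated at 6 × 10^5 cells/well and grown 10 days. […] Acetyl-tubulin in homogenates is measured by ELISA.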

Structure (SMILES) | fold change (FC) [1] | fold change (FC) [2] | fold change (FC) [3] | fold change (FC) [4] | fold change (FC) [5] | fold change (FC) [6] | logD [7] | Activity [8] [%] | Activity [9] | Kp at 1 h [10] | Activity [11] [%] | Kp at 1 h [12] | half-life [13] [h] | Activity [14] | Activity [15]
CC(C)[C@@H](C)Nc1c(-c2c(F)cccc2F)c(Cl)nc2ncnn12 | 4.36 | 4.88 | 1 | 0.96 | 0.96 | 1.07 | 3.16 | – | – | – | – | – | – | – | –
CC(Cc1c(-c2c(F)cc(F)cc2F)c(Cl)nc2ncnn12)C(F)(F)F (configuration not stated) | 2.3 | 2.29 | 1.03 | 0.78 | 0.53 | 0.53 | – | 22 | – | – | – | – | – | – | –
CO[C@H]1C[C@H]2CC[C@@H](C1)N2c1c(-c2c(F)cc(F)cc2F)c(Cl)nc2ncnn12 | 3.65 | 7.43 | 1.12 | 1.38 | 0.54 | 1.11 | 3.38 | – | Dose-dependent effect | – | – | – | – | – | –
CC(C)[C@@H](C)Nc1c(-c2c(F)cc(C#N)cc2F)c(Cl)nc2ncnn12 | 3.8 | 4.28 | 0.93 | 0.94 | 0.62 | 0.69 | 2.47 | – | – | 0.7 | – | – | – | – | –
N#Cc1cc(F)c(-c2c(Cl)nc3ncnn3c2N2CCCCCC2)c(F)c1 | 6.4 | 11.2 | 0.98 | 0.99 | 1.04 | 1.82 | 2.12 | – | – | 0.7 | – | – | – | – | –
Cc1cc(F)c(-c2c(Cl)nc3ncnn3c2N[C@@H](C)C(F)(F)F)c(F)c1 | 1.62 | 2.73 | 0.99 | 0.78 | 0.28 | 0.48 | – | – | – | – | > 15 | – | – | – | –
CC(C)[C@@H](C)Nc1c(-c2ccccc2F)c(Cl)nc2ncnn12 | 0.95 | 2.1 | 1 | 1.04 | 0.2 | 0.43 | 2.95 | – | – | – | – | – | – | – | –
COc1cc(F)c(-c2c(Cl)nc3ncnn3c2N[C@@H](C)C(F)(F)F)c(F)c1 | 3.16 | 2.07 | 0.72 | 0.51 | 0.64 | 0.42 | – | – | – | – | > 15 | – | – | – | –
N#Cc1ccc(-c2c(Cl)nc3ncnn3c2N2CCCCCC2)c(F)c1 | 7.17 | 12.6 | 1.04 | 0.99 | 0.55 | 0.97 | 3.15 | – | – | – | – | – | – | – | –
C[C@@H](Nc1c(-c2ccc(C#N)cc2F)c(Cl)nc2ncnn12)C(C)(C)C | 4.41 | 7.67 | 0.86 | 0.93 | 0.71 | 1.24 | 2.86 | – | – | – | – | – | – | – | –
C[C@H](Nc1c(-c2c(F)cc(Cl)cc2F)c(Cl)nc2ncnn12)C(F)(F)F | 1.88 | 4.28 | 0.93 | 0.81 | 0.31 | 0.7 | – | – | – | – | > 15 | – | – | – | –
CSc1cc(F)c(-c2c(Cl)nc3ncnn3c2N[C@@H](C)C(F)(F)F)c(F)c1 | 1.75 | 2.23 | 0.88 | 0.56 | 0.27 | 0.35 | – | – | – | – | > 15 | – | – | – | –
CC(C)[C@@H](C)Nc1c(-c2c(F)cc(F)cc2F)c(Cl)nc2ncnn12 | – | – | – | – | – | – | 3.51 | – | Dose-dependent effect | – | – | 2.7 | 1.1 | Active | –
CO[C@H]1C[C@H]2CC[C@@H](C1)N2c1c(-c2c(F)cc(C#N)cc2F)c(Cl)nc2ncnn12 | 2.61 | 4.32 | 0.99 | 1 | 0.64 | 1.06 | 2.74 | – | – | – | – | – | – | – | –
C[C@@H](Nc1c(-c2c(F)cc(C#N)cc2F)c(Cl)nc2ncnn12)C(C)(C)C | – | – | – | – | – | – | 2.35 | – | – | 0.7 | – | – | 1.8 | Active | Active
C[C@H](Nc1c(-c2c(F)cc(OCCCO)cc2F)c(Cl)nc2ncnn12)C(F)(F)F | – | – | – | – | – | – | – | – | – | – | > 15 | – | – | – | –
C[C@H](Nc1c(-c2c(F)cc(O)cc2F)c(Cl)nc2ncnn12)C(F)(F)F | 1.22 | 4.11 | 0.84 | 0.57 | 0.23 | 0.77 | – | – | – | – | > 15 | – | – | – | –
CC(C)[C@H](Nc1c(-c2c(F)cc(F)cc2F)c(Cl)nc2ncnn12)C(F)(F)F | – | – | – | – | – | – | – | 39 | – | – | – | – | – | – | –
Fc1cc(F)c(-c2c(Cl)nc3ncnn3c2N2CCCCCC2)c(F)c1 | 4.16 | 6.87 | 0.99 | 0.99 | 0.45 | 0.74 | 3.38 | – | Dose-dependent effect | – | – | 1.4 | – | – | –
